Active and inactive are the calls of the source.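 How the source made its calls, unless noted: active means NADPH fluorescence slope more negative than the mean of all samples by about 3 SD, 99.7% confidence; inactive means the rest.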
Tests used:
[1] = inhibitors of TNFa-induced NFkB p65 translocation, primary screen, imaging, HUVEC, MLSMR starter and 10KST1 sets (AID 438;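 active means inhibition above 20% together with a positive visual image hit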;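 further: compound added about 3h40 before a 20 min TNFalpha stimulation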;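 on inhibition: signal is the nuclear over cytoplasmic p65 intensity ratio per well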); conditions: HUVEC TNFa-induced p65 nuclear translocation; cell count: measured here: nuclei count (cytotoxicity indicator), at 2.08 µM; inhibition: at 2 µM, stronger effect = higher value, 0% TNFa-plus-vehicle, 100% no-TNFa wells
[2] = reduction of polyQ htt aggregates in cells – imaging, exon1htt(103Q)mCFP cells, high-content imaging, primary screen (AID 483;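 active means visual image review flags a hit and inhibition of aggregation exceeds 20%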;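 further: compound exposure lasted 3 days before fixation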;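 on nuclei count: percent of the per-plate median nuclei count of sample wells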); conditions: exon1htt(103Q)mCFP cell line, aggregate imaging, at 2 µM; inhibition of aggregation: stronger effect = higher value; nuclei count: measured here: cell count, toxicity
[3] = endothelial E-selectin expression blockers – imaging, HUVEC, immunofluorescence, MLSMR starter and 10KST1 sets, primary screen (AID 487;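 active means visually confirmed hit in the image check and inhibition above 20%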;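 on inhibition: signal is fraction of cell area covered by stained E-selectin grains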;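 on nuclei count: 100% = median nuclei count of all wells on the same plate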); conditions: HUVEC TNFalpha-induced E-selectin immunofluorescence imaging, at 2 µM; inhibition: stronger effect = higher value; nuclei count: measured here: cell number, toxicity
[4] = molecular target: Voltage-gated potassium channel subunit beta-2 (Rattus norvegicus) (UniProt P62483); test: inhibitors of rat Kvbeta2 reductase activity – biochemical, NADPH fluorescence, primary screen (AID 622;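 active means fluorescence slope higher than the sample average by over 3 SD, cut at about -0.22 in these data, passing the limit was not always enough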;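 further: slope of raw intensity against log time taken from 70 to 1610 s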); conditions: recombinant KvBeta, 4-cyanobenzaldehyde reduction, at 10 µM, stronger effect = higher value
Chain of Voltage-gated potassium channel subunit beta-2 (Rattus norvegicus) (P62483 whole entry, looked up): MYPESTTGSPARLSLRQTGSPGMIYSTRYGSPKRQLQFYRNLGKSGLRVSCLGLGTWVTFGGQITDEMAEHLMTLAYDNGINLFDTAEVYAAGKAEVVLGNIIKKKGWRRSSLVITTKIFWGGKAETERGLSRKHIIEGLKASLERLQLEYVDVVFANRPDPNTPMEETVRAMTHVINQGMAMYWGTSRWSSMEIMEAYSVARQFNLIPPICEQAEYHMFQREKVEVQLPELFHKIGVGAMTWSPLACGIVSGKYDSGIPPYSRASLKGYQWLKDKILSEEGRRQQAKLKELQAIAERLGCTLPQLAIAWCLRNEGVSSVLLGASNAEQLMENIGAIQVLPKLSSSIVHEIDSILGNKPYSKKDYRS

[5] = molecular target: Voltage-gated potassium channel subunit beta-2 (Rattus norvegicus) (UniProt P62483); test: enhancers of rat Kvbeta2 NADPH turnover – biochemical, NADPH fluorescence, primary screen (AID 623); conditions: Recombinant KvBeta, NADPH fluorescence decrease slope, 10 min; at 10 µM; stronger effect = lower value;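 further: fluorescence intensity change per second fitted from 20 to 320 s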
[6] = molecular target: Muscarinic acetylcholine receptor M4 (Homo sapiens) (UniProt P08173); test: M4-linked GIRK flux change, two-sided – cell-based, HEK293 M4/GIRK, thallium flux, BTC-AM, M4 allosteric agonist project, primary screen (AID 625;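 active means fluorescence slope after compound addition differing from the mean of all tested samples at 99.7% confidence, mostly higher but some lower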;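 further: thallium influx through GIRK channels coupled to M4 in HEK293 cells with BTC-AM dye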); conditions: at 10 µM, actives lie on both sides
Chain of Muscarinic acetylcholine receptor M4 (Homo sapiens) (P08173 whole entry, looked up): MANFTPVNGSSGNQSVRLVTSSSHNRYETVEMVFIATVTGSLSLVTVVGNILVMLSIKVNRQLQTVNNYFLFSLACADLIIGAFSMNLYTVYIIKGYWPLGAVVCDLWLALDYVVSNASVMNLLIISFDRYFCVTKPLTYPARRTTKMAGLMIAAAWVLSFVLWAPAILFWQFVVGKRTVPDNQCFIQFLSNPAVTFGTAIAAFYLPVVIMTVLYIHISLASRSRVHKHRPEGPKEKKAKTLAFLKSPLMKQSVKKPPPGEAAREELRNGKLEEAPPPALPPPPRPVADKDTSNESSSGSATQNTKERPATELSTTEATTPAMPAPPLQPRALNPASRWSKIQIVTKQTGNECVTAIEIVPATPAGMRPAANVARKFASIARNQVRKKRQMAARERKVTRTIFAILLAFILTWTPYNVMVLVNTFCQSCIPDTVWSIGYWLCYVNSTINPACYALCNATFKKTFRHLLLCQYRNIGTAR
In short: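 Material: M4/GIRK1/GIRK2 stable HEK293 cell line. Medium: pH 7.3 thallium assay buffer. Dosing: single compound concentration, 10 µM final. Schedule: 1 h dye loading, 2 min kinetic read. Measured by: kinetic fluorescence with BTC-AM dye. Read-out: post-addition slope, 15–24 s, of baseline-normalized fluorescence. Benchmarks: carbachol and DMSO controls.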

[7] = blockers of RIG-like receptor reporter activation – cell-based, Sendai virus stimulus, luciferase, 10K MLSCN set, TLR/RLR signaling modifier project, primary screen (AID 602276;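 active means inhibition at or above 50% at 10 µM; inactive means inhibition below 50%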;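 further: firefly luciferase from ISG56 promoter only with Renilla not read in this screen; 0% = Sendai virus plus DMSO and 100% = medium plus DMSO without virus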); conditions: HEK293 RL24 IRF3 luciferase reporter, at 10 µM, stronger effect = higher value
[8] = TLR3 IRF3 reporter activation blockers – cell-based, poly I:C stimulus, luciferase, 10K MLSCN set, primary screen (AID 602277;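 active means inhibition of the reporter signal at or above 50%; inactive means inhibition below 50%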); conditions: HEK293-TLR3 RL24 IRF3 luciferase reporter, at 10 µM, stronger effect = higher value

| Structure (SMILES) | cell count [1] | inhibition [1] | inhibition of aggregation [2] | nuclei count [2] [%] | inhibition [3] | nuclei count [3] [%] | fluorescence slope [4] | NADPH fluorescence slope [5] | fluorescence slope [6] | inhibition [7] | inhibition [8] |
| --- | --- | --- | --- | --- | --- | --- | --- | --- | --- | --- | --- |
| CC1c2nc3ccccc3n2C(CC(=O)NCc2ccccn2)C(=O)N1Cc1ccccc1 (stereo not drawn) | 678 | -3.4% (inactive) | -12.5% (inactive) | 119 | -115% (inactive) | 119 | -0.505 (inactive) | -1.2e-05 (inactive) | 0.0053 (inactive) | 15% (inactive) | 22.6% (inactive) |
| COc1ccccc1N1CCN(C(=O)c2oc3cc(C)c(C)cc3c2C)CC1 | 355 | 1.3% (inactive) | -10.8% (inactive) | 101 | -46.9% (inactive) | 87.3 | -0.546 (inactive) | 2.2e-05 (inactive) | 0.00423 (inactive) | 21.1% (inactive) | 15% (inactive) |
| CN(C)c1nc(N)nc(CSc2nnnn2-c2cccc3ccccc23)n1 | 627 | -10.4% (inactive) | 27.3% (inactive) | 71.9 | -69.3% (inactive) | 103 | -0.463 (inactive) | -3.9e-05 (inactive) | 0.00537 (inactive) | 18.6% (inactive) | 14.8% (inactive) |
| Cc1cc(-c2nc3ncccc3o2)ccc1N | 306 | -8.9% (inactive) | 23.3% (inactive) | 102 | -35.5% (inactive) | 99.8 | -0.0237 (inactive) | 9.6e-08 (inactive) | 0.00386 (inactive) | -34.7% (inactive) | -101% (inactive) |
| COc1cc(C)nc(NS(=O)(=O)c2ccc(C)cc2)n1 | 399 | 3.9% (inactive) | -0.3% (inactive) | 97.2 | -45.6% (inactive) | 109 | -0.563 (inactive) | -2.7e-05 (inactive) | 0.00648 (inactive) | 20.8% (inactive) | 23% (inactive) |
| Cc1ccccc1C(=O)NC1CCN(CC(=O)Nc2nccs2)CC1 | 608 | -39.8% (inactive) | 8.2% (inactive) | 111 | -37.1% (inactive) | 109 | -0.476 (inactive) | 7.7e-05 (inactive) | 0.00698 (inactive) | 9.51% (inactive) | 14.2% (inactive) |
| CS(=O)(=O)N(CC(=O)N1CCN(c2cccc(Cl)c2)CC1)C1CCCCC1 | 645 | -6% (inactive) | 11% (inactive) | 87.4 | 8.8% (inactive) | 78.2 | -0.576 (inactive) | -4.3e-05 (inactive) | 0.00576 (inactive) | 2.97% (inactive) | 0.307% (inactive) |
| O=c1c2c(nc3nc(COc4ccccc4)[nH]n13)CCC2 | 305 | 5.6% (inactive) | 19.9% (inactive) | 100 | -89.8% (inactive) | 102 | -0.539 (inactive) | -9.7e-06 (inactive) | 0.00436 (inactive) | 15.2% (inactive) | 18% (inactive) |
| CCC1CCCCN1S(=O)(=O)c1ccc(C(=O)Nc2nnc(-c3cccs3)o2)cc1 (stereo not drawn) | 404 | 5.3% (inactive) | 8.5% (inactive) | 97 | -211% (inactive) | 111 | -0.486 (inactive) | -0.000271 (inactive) | 0.0055 (inactive) | 10.8% (inactive) | 16.6% (inactive) |
| O=C1c2ccccc2-c2nc3ncnn3c(-c3ccccc3)c21 | 377 | -7.8% (inactive) | -4.5% (inactive) | 83.8 | -6.8% (inactive) | 107 | -0.432 (inactive) | -0.000383 (inactive) | 0.00449 (inactive) | -11.4% (inactive) | 1.41% (inactive) |
| O=C(CCN1CCOCC1)Nc1ccc2c(c1)CCC2 | 228 | 5.7% (inactive) | 17.3% (inactive) | 74.9 | -83.8% (inactive) | 140 | -0.442 (inactive) | -5.3e-05 (inactive) | 0.00437 (inactive) | 4.13% (inactive) | -9.22% (inactive) |
| O=C(CP(=O)(c1ccccc1)c1ccccc1)N1CCCCC1 | 378 | 6.6% (inactive) | -16% (inactive) | 105 | -29.8% (inactive) | 107 | -0.528 (inactive) | -1.9e-05 (inactive) | 0.00576 (inactive) | 18% (inactive) | 22.1% (inactive) |
| CCOC(=O)CSC1=Nc2ccccc2C2=NC(CC(=O)NCc3cccs3)C(=O)N12 (stereo not drawn) | 224 | 7.2% (inactive) | 13.9% (inactive) | 81.6 | 26% (inactive) | 78.1 | -0.572 (inactive) | -5.5e-05 (inactive) | 0.00528 (inactive) | 0.227% (inactive) | 9.15% (inactive) |
| O=C(NCCN1CCOCC1)C1CC(=O)N(c2ccc(F)c(Cl)c2)C1 (stereo not drawn) | 353 | -4.7% (inactive) | 21.8% (inactive) | 76.2 | -63.7% (inactive) | 120 | -0.554 (inactive) | -3.9e-05 (inactive) | 0.00645 (inactive) | 10.9% (inactive) | 10.3% (inactive) |
| CC1(C)CC(=O)c2cc(OCC(=O)N3CCN(c4ccccc4F)CC3)ccc2O1 | 550 | -19.1% (inactive) | -3.9% (inactive) | 94.6 | -101% (inactive) | 118 | -0.288 (inactive) | -5.4e-06 (inactive) | 0.00419 (inactive) | 19.9% (inactive) | 0.776% (inactive) |
| Cc1cc(NC(=O)CSc2ccc(Cl)cc2)no1 | 368 | 0.2% (inactive) | 12.7% (inactive) | 94.2 | -83.4% (inactive) | 102 | -0.548 (inactive) | -0.000128 (inactive) | 0.00359 (inactive) | -7.02% (inactive) | -14.7% (inactive) |
| CCOc1ccccc1Nc1nc2ccccc2[nH]1 | 327 | 1.2% (inactive) | 5.9% (inactive) | 111 | 2.9% (inactive) | 109 | -0.524 (inactive) | -0.000156 (active) | 0.00599 (inactive) | -18.9% (inactive) | -39.8% (inactive) |
| CCCCNC(=O)c1cc(-c2ccc(F)cc2)on1 | 240 | -2.8% (inactive) | 5.2% (inactive) | 106 | -39.2% (inactive) | 120 | -0.483 (inactive) | -3.3e-05 (inactive) | 0.00454 (inactive) | -21.5% (inactive) | -168% (inactive) |
| O=C(Cn1ccc2ccccc2c1=O)NCCC(=O)NC1CCN(Cc2ccccc2)CC1 | 661 | -8.5% (inactive) | 2.9% (inactive) | 83.9 | -130% (inactive) | 129 | -0.486 (inactive) | -0.000203 (inactive) | 0.00456 (inactive) | -8.1% (inactive) | 0.132% (inactive) |
| CC(C)(C)c1cc(C(=S)N2CCN(CCO)CC2)cc(C(C)(C)C)c1O | 667 | -1.4% (inactive) | 10.4% (inactive) | 105 | -150% (inactive) | 128 | -0.534 (inactive) | -4.4e-05 (inactive) | 0.00566 (inactive) | 24.4% (inactive) | 29.9% (inactive) |
| O=C(Cn1cnc2c(oc3ccccc32)c1=O)N1CCN(c2ccccc2)CC1 | 648 | 10.8% (inactive) | 34.2% (inactive) | 95 | -78% (inactive) | 84.4 | -0.493 (inactive) | 1.3e-05 (inactive) | 0.00654 (inactive) | 10.1% (inactive) | 17.4% (inactive) |
| CCn1c(SCC(=O)Nc2nnc(C)s2)nnc1-c1ccncc1 | 554 | -17.9% (inactive) | 25.6% (inactive) | 92.8 | -53.1% (inactive) | 114 | -0.301 (inactive) | -5.1e-05 (inactive) | 0.00811 (inactive) | 15.2% (inactive) | 0.883% (inactive) |
| CCOC(=O)c1c(NC(=O)CSc2nnc(-c3ccc(OC)cc3)o2)sc2c1CCC2 | 705 | -10.9% (inactive) | -10.3% (inactive) | 113 | -10.2% (inactive) | 91.1 | -0.56 (inactive) | -9.6e-07 (inactive) | 0.0094 (inactive) | 0.872% (inactive) | 5.8% (inactive) |
| Cc1cc2c(c(=O)n1CCc1ccccc1)C(C(C)C)C(C#N)=C(N)O2 (stereo not drawn) | 565 | 11.2% (inactive) | -1.8% (inactive) | 106 | -39% (inactive) | 123 | -0.577 (inactive) | -7.9e-05 (inactive) | 0.00377 (inactive) | 15.9% (inactive) | 25.8% (inactive) |
| O=C(CSc1nnc2scc(-c3ccccc3)n12)N1CCN(Cc2ccccc2)CC1 | 703 | -24.5% (inactive) | 6.5% (inactive) | 110 | 19.1% (inactive) | 91.4 | -0.5 (inactive) | 2.7e-06 (inactive) | 0.00675 (inactive) | 6.37% (inactive) | 7.98% (inactive) |
| Cc1nc2ccccc2cc1C(=O)NCc1ccco1 | 387 | 3.2% (inactive) | -3.6% (inactive) | 75.3 | -278% (inactive) | 126 | -0.53 (inactive) | -3.7e-05 (inactive) | 0.00494 (inactive) | 1.46% (inactive) | 0.0614% (inactive) |
| Cn1c(SC/C=C/c2ccccc2)nnc1-c1cnccn1 | 630 | 1.1% (inactive) | -4.5% (inactive) | 114 | 6.2% (inactive) | 95.1 | -0.572 (inactive) | 2.7e-05 (inactive) | 0.00503 (inactive) | -12.1% (inactive) | -35% (inactive) |
| COc1cc(NS(=O)(=O)c2ccc(Br)s2)cc(OC)c1 | 596 | 10.2% (inactive) | -27.3% (inactive) | 99.5 | -77.9% (inactive) | 94.3 | -0.402 (inactive) | 6.7e-05 (inactive) | 0.00547 (inactive) | 9.26% (inactive) | 10% (inactive) |
